STAT3 blocker: IL-6 driven STAT3 reporter inhibitors, primary screen, U3A cells, luciferase, luminescence, MLSCN library; IL-6 STAT3-luciferase reporter; host cell line lacks STAT1; inhibition, % at 5.5 µM; 190,000 tested, 0.89% active;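 active = inhibition above the mean inhibition across all screened compounds plus 3 SD, cut at about 44% in these data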
STAT3 act: IL-6 driven STAT3 reporter potentiators, primary screen, U3A cells, luciferase, luminescence, MLSCN library | IL-6 STAT3-luciferase reporter; 100% = signal with IL-6 EC80 alone | activation (% of control), % at 5.6 µM | 190,000 tested, 0.91% active | AID 871, 2007;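 active = activation above the screen-wide mean of compound activation plus 3 SD, cut at about 130% in these data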
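Material: STAT3-luciferase reporter U3A cells. Controls: IL-6-treated wells, 100% activation. Read-out: % activation versus median of IL-6-stimulated wells. Probe or stimulus: IL-6 stimulus at 33 ng/mL final. Timing: compound 1 h, then IL-6 6 h at 37 °C. Signal: reporter luminescence signal.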
APP 5'UTR act: activators of APP 5'UTR luciferase reporter, primary screen, SH-SY5Y cells; SH-SY5Y APP 5'UTR luciferase reporter, luminescence; zero percent = DMSO vehicle wells; activation, % at 2 µM; 190,000 tested, 1% active;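 active = activation above a set limit, based on mean plus 3 SD of controls, cut at about 140% in these data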
STAT1 blocker: STAT1 signaling inhibitors, primary screen, cell-based, HTS, luciferase reporter; NIH 3T3 STAT1-luciferase reporter, IFN-gamma, luminescence; inhibition, % at 5.5 µM; 200,000 tested, 0.35% active;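 active = inhibition above a set limit, the mean inhibition across all tested compounds plus 3 SD, cut at about 34% in these data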
STAT1 activator: STAT1 signaling activators, primary screen, cell-based, HTS, luciferase reporter; NIH 3T3 STAT1-luciferase reporter, IFN-gamma, luminescence; 100% = IFN-gamma alone, no compound; 200,000 tested, 2.6% active; activation (% of control), % at 5.5 µM; AID 932, 2007;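 active = activation above the screen-wide mean activation plus 3 SD, cut at about 130% in these data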
NF-kB expr up: activators of NF-kB expression in neurons, primary screen, cell-based, HTS; fold change at 12.5 µM; human neuronal cells, NF-kB reporter expression; active compounds read high; 190,000 tested, 1.6% active; in the data active = fold change above about 3.3
Each line names hits and unclear results; the compound was inactive in the other large screens. Compounds with a hit are over-represented: about 5.1% of the library has one in this group of screens.

COc1ccc(C(=O)N=c2sc3c(C)ccc(OC)c3n2C)cc1	STAT1 activator 142
Cc1nn(-c2cccc(Cl)c2)nc1C(=O)O	none
COCC(=O)Nc1nnc(-c2ccc(C(C)(C)C)cc2)s1	APP 5'UTR act 142, STAT1 activator 136, NF-kB expr up 8.4
CCCCC1=NN(C(=O)c2ccco2)C(O)(C(F)(F)F)C1 (stereo not given)	none
O=C1c2cnccc2CN1Cc1ccccc1	none
O=C(Nc1ccc2c(c1)OCO2)Nc1ccccn1	STAT1 activator 148
O=C(Nc1ccc(Nc2ccccc2)cc1)N1CCOCC1	none
C=CCc1c(C)[nH]c2c(OC)cccc2c1=S	none
COc1ccc(C(=O)Cc2ccc(F)cc2)c(OC)c1	STAT1 activator 138
c1ccc(-c2noc(COc3ccc4c(c3)OCO4)n2)cc1	NF-kB expr up 4.06
CNC(=S)N1N=C(c2ccc(C)cc2)CC1c1ccc(Cl)cc1 (stereo not given)	NF-kB expr up 4.5
Cc1cc(C)cc(C(=O)Nc2ccc(N3CCCC3)cc2)c1	APP 5'UTR act 146, STAT1 activator 151
CC1(C)CC(=O)C2=C(C1)N=C1SCCC(=O)N1C2c1cccc([N+](=O)[O-])c1 (stereo not given)	none
COc1ccccc1C(=O)NNC(=O)c1ccccc1F	STAT1 activator 138
COc1cc(OC)cc(C(=O)NCC(=O)OCC(=O)N2CC(C)CC(C)C2)c1 (stereo not given)	none
CN(C)c1oc(-c2ccccc2Cl)nc1P(=O)(c1ccccc1)c1ccccc1	none
COc1cc(/C=N/N(C)c2ccccc2)ccc1O	APP 5'UTR act 179, STAT1 activator 140, NF-kB expr up 10
COc1ccc(-c2nc3c(-c4ccccc4)cnn3cc2C)cc1F	none
Clc1ccccc1-c1ccc(CN2CCN(c3ccccc3)CC2)o1	none (no result: APP 5'UTR act)
COc1cc(SC#N)ccc1N=Cc1c(C)[nH]n(-c2ccc(C)c(C)c2)c1=O	none (no result: APP 5'UTR act)
Cc1c(F)cccc1NS(=O)(=O)c1ccc2c(c1)NC(=O)CO2	none
CCN(C(=O)c1ccco1)c1nnc(-c2ccc(OC)cc2)s1	NF-kB expr up 3.6
Cc1ccc(-c2nnc(-c3cccc(Br)c3)o2)cc1	NF-kB expr up 3.7
O=C1/C(=C\c2ccc([N+](=O)[O-])cc2)CCc2ccccc21	APP 5'UTR act 136
O=C(Nc1nnc(Cc2ccc(Cl)cc2)s1)C1CCCO1 (stereo not given)	none
Cn1c(SCc2ccccc2F)nc2cccnc21	APP 5'UTR act 141.1, STAT1 activator 137.3, NF-kB expr up 3.36
CCOC(=O)c1cnc(SCC(=O)c2ccccc2)nc1N	STAT1 activator 144.2, NF-kB expr up 3.73
CN(/N=C/c1ccc([N+](=O)[O-])o1)c1ccccc1	STAT1 activator 135
Cc1nc(SCc2ccc(Cl)cc2)ncc1C(=O)O	NF-kB expr up 6.4
Cc1ccc(NC(=O)/C=C/c2cccs2)c([N+](=O)[O-])c1	APP 5'UTR act 173.3, STAT1 activator 145.8, NF-kB expr up 6.98
COc1ccccc1C1=NC(c2ccc(C)cc2)N=C1C (stereo not given)	STAT1 activator 135
NNc1nc(-c2ccccc2Cl)nc2sc3c(c12)CCCC3	NF-kB expr up 3.31
COc1ccc(Nc2cc(C)c3ccccc3n2)cc1	STAT1 activator 132.0
Cn1c(Sc2ccc(Br)cc2)c(C=O)c2ccccc21	STAT3 act 157
CCO[C@@H]1OC(C(=O)N2CCOCC2)=C[C@H](c2ccccc2)[C@H]1CCCO	none (no result: STAT3 blocker, STAT3 act)
COC(=O)CNC(=O)c1sc2ncn(CC(=O)Nc3ccc(C)c(Cl)c3)c(=O)c2c1C	none
Cc1ccc(Cl)c(OCC(=O)Nc2sc(C)c(C)c2C#N)c1	none
COc1cc(C(=O)NNC(=O)Nc2ccc([N+](=O)[O-])cc2)cc(OC)c1OC	none
Cc1cccc(NC(=O)Nc2cccc(F)c2)n1	none
O=C(NC(=S)Nc1ccc(N2CCCCC2)cc1)c1ccco1	STAT1 activator 132
COc1ccc(-c2cc(C(=O)Nc3nc4c(C)cccc4s3)c3ccccc3n2)cc1OC	STAT3 act 134
CCOc1cc2[nH]c(=O)n(CCCC(=O)N(C)Cc3ccccc3)c(=O)c2cc1OCC	none
O=C(OCc1ccccc1)c1cccc(-c2nnc(-c3ccccc3)o2)c1	none
Oc1ccc(NCc2cccc(OCc3ccc(F)cc3)c2)cc1	STAT1 activator 129.1
Cc1cc(-c2ccccc2)nc(=O)[nH]1	none
COc1ccc(C(=O)NCc2nc3ccccc3[nH]2)cc1OC	none
COc1ccc(-c2csc(NC(=O)c3ccc(S(=O)(=O)N4CCc5ccccc5C4)cc3)n2)c(OC)c1	none
Cc1ccc(-c2cnn(-c3cccc([N+](=O)[O-])c3)c2N)cc1	STAT1 activator 142
Cc1cc(C)n2nc(C(=O)Nc3ccc4c(c3)OCO4)cc2n1	STAT1 activator 129.3, NF-kB expr up 3.33
O=C1NC2(CCCCC2)C(=O)N1/N=C/c1ccccc1Br	STAT1 activator 130.7
Cc1ccc2oc(-c3cccc(NC(=O)/C=C/c4cccc([N+](=O)[O-])c4)c3C)nc2c1	STAT1 activator 136
Cc1ccc(N2CS(=O)(=O)/C(=C/N(C)C)C2=O)cc1	STAT1 activator 150
COc1cc(C(=O)Nc2ccc3c(c2)OCCO3)ccc1OC(C)C	none
O=C(Nc1ccc(Cl)cc1)C1=Cc2ccccc2OC1	APP 5'UTR act 210, STAT1 activator 143, NF-kB expr up 9.2
Cc1ccc(-c2csc(-c3ccncc3)n2)cc1	STAT1 activator 144.5
C=CCc1cccc2cc(C(=O)Nc3ccc(S(=O)(=O)Nc4nnc(CC)s4)cc3)c(=O)oc12	none
Cc1cccc(NC(=S)NNC(=O)c2ccc3c(c2)OCO3)c1	none
COc1ccc(-c2csc(/N=C/N(C)C)n2)cc1OC	none
CCc1ccc(OCc2cnc(Cl)s2)cc1	STAT1 activator 131
COCCn1c(C)cc(C(=O)COC(=O)c2ccc3ncsc3c2)c1C	STAT1 activator 132
O=C(NCCCN1CCOCC1)c1ccc(-n2nc(C(F)(F)F)cc2-c2cccs2)cc1	none
Nc1nc(CCOc2ccc(F)cc2)cs1	STAT1 activator 141
Cc1cc(-n2cnnn2)ccc1C(C)C	none
CCOC(=O)C(C)N1N=C(/C=C/c2ccc(C)cc2)CCC1=O (stereo not given)	none
CC(=O)c1cccc(NC(=O)C(=O)Nc2cccc3ccccc23)c1	STAT1 activator 136.8
O=C(COc1ncnc2ccccc12)c1ccc(Cl)cc1	STAT1 activator 134
COc1cc2c(cc1NC(=O)c1ccccc1F)CCCC2	STAT1 activator 138

Compound activity from PubChem BioAssay.
